ChEMBL document CHEMBL1121831 (1981)

Columns and labels:
[1] = system: CCRF-CEM; experiment: Compound is tested for the inhibition of growth of human lymphoblastic leukemia cells (CEM); assay type: functional; conditions: read-out: ID50 (the source's name)
Procedure, shortened: (§1)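 CEM human lymphoblastic and L1210 murine leukemia cells were grown in culture with drug for 48 h, at concentrations up to 10 μM. The read-out was growth inhibition, given as ID50 or, where ID50 was not reached, as percent inhibition at 10 μM. Values are averages of triplicate experiments.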

[2] = target: Dihydrofolate reductase (Lactobacillus casei) (UniProt P00381); experiment: Compound is evaluated for binding to Lactobacillus casei dihydrofolate reductase using kinetic assay; conditions: Lacticaseibacillus casei
Chain of Dihydrofolate reductase (Lactobacillus casei) (P00381 whole entry): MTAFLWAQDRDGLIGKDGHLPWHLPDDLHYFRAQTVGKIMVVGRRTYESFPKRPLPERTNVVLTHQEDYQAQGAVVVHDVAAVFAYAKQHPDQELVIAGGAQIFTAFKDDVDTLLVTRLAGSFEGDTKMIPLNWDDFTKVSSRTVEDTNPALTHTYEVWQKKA

[3] = system: L1210; experiment: Compound is evaluated for activity against L1210 leukemia in mice, at dose 15 mg/kg in experiment 1; assay type: functional, Mus musculus
Procedure, shortened: (§2)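 B6D2F1 mice were inoculated ip with 10^5 L1210 cells on day 0. Test agents were given ip on days 1, 4 and 7 in 10% Tween 80 or a 1:1:8 emulphor-ethanol-water suspension; MTX was given ip as the disodium salt in water. Groups were mostly five mice. Read-out was median survival of treated vs control mice (days) and % increase in life span.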

[4] = system: L1210; experiment: Compound is evaluated for activity against L1210 leukemia in mice, at dose 20 mg/kg in experiment 2; assay type: functional, Mus musculus; procedure, shortened: as §2
[5] = system: L1210; experiment: Compound is evaluated for activity against L1210 leukemia in mice, at dose 40 mg/kg in experiment 2; assay type: functional, Mus musculus; procedure, shortened: as §2
[6] = system: L1210; experiment: Compound is evaluated for activity against L1210 leukemia in mice, at dose 7.5 mg/kg in experiment 1; assay type: functional, Mus musculus; procedure, shortened: as §2
[7] = system: L1210; experiment: Compound is tested for the inhibition of growth of murine leukemia cells (L1210); assay type: functional; conditions: Mus musculus, read-out: ID50 (the source's name); procedure, shortened: as §1
[8] = system: L1210; experiment: Compound is evaluated for percent increase in life span against L1210 leukemia in mice, at dose 20 mg/kg in experiment 2; assay type: functional; conditions: Mus musculus
Procedure, shortened: (§3)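 B6D2F1 mice were inoculated ip with 10⁵ L1210 cells on day 0. Drug was given ip on days 1, 4 and 7 (q3d) as a suspension in 10% Tween 80 or 1:1:8 emulphor–ethanol–water, or as the disodium salt in water. The read-out was median survival of treated versus control mice (T/C, days), expressed as % increase in life span.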

[9] = system: L1210; experiment: Compound is evaluated for percent increase in life span against L1210 leukemia in mice, at dose 40 mg/kg in experiment 2; assay type: functional; conditions: Mus musculus; procedure, shortened: as §3
[10] = system: L1210; experiment: Compound is evaluated for percent increase in life span against L1210 leukemia in mice, at dose 7.5 mg/kg in experiment 1; assay type: functional; conditions: Mus musculus; procedure, shortened: as §3
[11] = system: L1210; experiment: Compound is evaluated for percent increase in life span against L1210 leukemia in mice, at dose 15 mg/kg in experiment 1; assay type: functional; conditions: Mus musculus; procedure, shortened: as §3
[12] = system: Mus musculus; experiment: Compound is evaluated for activity against L1210 leukemia in mice, at dose 7.5 mg/kg expressed as T/C in experiment 1; assay type: functional; procedure, shortened: as §2
[13] = system: Mus musculus; experiment: Compound is evaluated for activity against L1210 leukemia in mice, at dose 15 mg/kg expressed as T/C in experiment 1; assay type: functional; procedure, shortened: as §2
[14] = system: Mus musculus; experiment: Compound is evaluated for activity against L1210 leukemia in mice, at dose 20 mg/kg expressed as T/C in experiment 2; assay type: functional; procedure, shortened: as §2
[15] = system: Mus musculus; experiment: Compound is evaluated for activity against L1210 leukemia in mice, at dose 40 mg/kg expressed as T/C in experiment 2; assay type: functional; procedure, shortened: as §2
[16] = target: T1, Dihydrofolate reductase (Mus musculus) (UniProt P00375); experiment: Compound is evaluated for binding to L1210 mouse leukemia cells dihydrofolate reductase using ligand-binding assay
T1 sequence (whole entry): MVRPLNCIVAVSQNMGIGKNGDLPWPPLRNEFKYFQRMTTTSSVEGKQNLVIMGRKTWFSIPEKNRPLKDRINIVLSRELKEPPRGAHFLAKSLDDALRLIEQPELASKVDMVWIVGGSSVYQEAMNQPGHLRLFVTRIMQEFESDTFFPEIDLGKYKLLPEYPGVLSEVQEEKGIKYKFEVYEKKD

[17] = system: L1210; experiment: Compound was evaluated for activity against L1210 leukemia in mice, at dose 7.5 mg/kg in experiment 1; assay type: functional, Mus musculus; procedure, shortened: as §2
[18] = system: Mus musculus; experiment: Compound is evaluated for activity against L1210 leukemia in mice, at dose 40 mg/kg expressed as T/C in experiment 2=12/9; assay type: functional; procedure, shortened: as §2
[19] = system: Mus musculus; experiment: Compound was evaluated for activity against L1210 leukemia in mice, at dose 7.5 mg/kg expressed as T/C in experiment 1=14/10; assay type: functional; procedure, shortened: as §2
[20] = system: Mus musculus; experiment: Compound is evaluated for activity against L1210 leukemia in mice, at dose 15 mg/kg expressed as T/C in experiment 1=14/10; assay type: functional; procedure, shortened: as §2
[21] = system: Mus musculus; experiment: Compound is evaluated for activity against L1210 leukemia in mice, at dose 20 mg/kg expressed as T/C in experiment 2=16/9; assay type: functional; procedure, shortened: as §2
[22] = system: RBL-1; experiment: Compound was tested for the inhibition of growth of rat basophilic leukemia (RBL) cells; assay type: functional; conditions: read-out: ID50 (the source's name)
[23] = target: Dihydrofolate reductase (Lactobacillus casei) (UniProt P00381); experiment: Compound is evaluated for binding to dihydrofolate reductase of Lactobacillus casei using kinetic assay; conditions: Lacticaseibacillus casei
[24] = system: L1210; experiment: Compound is evaluated for activity against L1210 leukemia in mice, at dose 120 mg/kg; assay type: functional, Mus musculus; procedure, shortened: as §2
[25] = system: L1210; experiment: Compound is evaluated for activity against L1210 leukemia in mice, at dose 40 mg/kg; assay type: functional, Mus musculus; procedure, shortened: as §2
[26] = system: L1210; experiment: Compound is evaluated for activity against L1210 leukemia in mice, at dose 80 mg/kg; assay type: functional, Mus musculus; procedure, shortened: as §2
[27] = system: L1210; experiment: Compound is evaluated for percent increase in life span against L1210 leukemia in mice, at dose 80 mg/kg; assay type: functional; conditions: Mus musculus; procedure, shortened: as §3
[28] = system: L1210; experiment: Compound is evaluated for percent increase in life span against L1210 leukemia in mice, at dose 40 mg/kg; assay type: functional; conditions: Mus musculus; procedure, shortened: as §3
[29] = system: L1210; experiment: Compound is evaluated for percent increase in life span against L1210 leukemia in mice, at dose 120 mg/kg; assay type: functional; conditions: Mus musculus; procedure, shortened: as §3
[30] = system: Mus musculus; experiment: Compound is evaluated for activity against L1210 leukemia in mice, at dose 40 mg/kg expressed as T/C= 13/9; assay type: functional; procedure, shortened: as §2
[31] = system: Mus musculus; experiment: Compound is evaluated for activity against L1210 leukemia in mice, at dose 80 mg/kg expressed as T/C=19/9; assay type: functional; procedure, shortened: as §2
[32] = system: Mus musculus; experiment: Compound is evaluated for activity against L1210 leukemia in mice, at dose 120 mg/kg expressed as T/C=23/9; assay type: functional; procedure, shortened: as §2
[33] = system: L1210; experiment: Compound is evaluated for activity against L1210 leukemia in mice, at dose 160 mg/kg; assay type: functional, Mus musculus; procedure, shortened: as §2
[34] = system: L1210; experiment: Compound is evaluated for percent increase in life span against L1210 leukemia in mice, at dose 160 mg/kg; assay type: functional; conditions: Mus musculus; procedure, shortened: as §3
[35] = system: Mus musculus; experiment: Compound is evaluated for activity against L1210 leukemia in mice, at dose 80 mg/kg expressed as T/C=11/9; assay type: functional; procedure, shortened: as §2
[36] = system: Mus musculus; experiment: Compound is evaluated for activity against L1210 leukemia in mice, at dose 160 mg/kg expressed as T/C=15/9; assay type: functional; procedure, shortened: as §2
[37] = system: CCRF-CEM (Homo sapiens); experiment: Percent inhibition of human lymphoblastic leukemia cell growth (48h) at 10 uM
[38] = system: L1210; experiment: Compound is evaluated for percent increase in against L1210 leukemia in mice, at dose 15 mg/kg; assay type: functional; conditions: Mus musculus; procedure, shortened: as §3
[39] = system: L1210; experiment: Compound is evaluated for percent increase in against L1210 leukemia in mice, at dose 30 mg/kg; assay type: functional; conditions: Mus musculus, L1210, dose 30 mg/kg; procedure, shortened: as §3
[40] = system: Mus musculus; experiment: Compound is evaluated for activity against L1210 leukemia in mice, at dose 60 mg/kg expressed as T/C=18/9; assay type: functional; procedure, shortened: as §2
[41] = system: Mus musculus; experiment: Compound is evaluated for activity against L1210 leukemia in mice, at dose 15 mg/kg expressed as T/C=15.5/9; assay type: functional; procedure, shortened: as §2
[42] = system: Mus musculus; experiment: Compound is evaluated for activity against L1210 leukemia in mice, at dose 30 mg/kg expressed as T/C=16.5/9; assay type: functional; procedure, shortened: as §2
[43] = system: RBL-1; experiment: Compound is tested for the inhibition of growth of rat basophilic leukemia (RBL)cells; assay type: functional; conditions: read-out: ID50 (the source's name)

CN(Cc1cnc2nc(N)nc(N)c2n1)c1ccc(C(=O)NC(CCC(=O)NO)C(=O)O)cc1 (stereo not given)
IC50 [1]: 250 nM
ID50 [2]: 30 nM
MTX equivalent [3]: 14.6 mg/kg
MTX equivalent [4]: 19.4 mg/kg
MTX equivalent [5]: 38.8 mg/kg
MTX equivalent [6]: 7.3 mg/kg
IC50 [7]: 62 nM
ILS at 20 mg/kg [8]: 89%
ILS at 40 mg/kg [9]: 111%
ILS at 7.5 mg/kg [10]: 50%
ILS at 15 mg/kg [11]: 60%
Median T/C [12]: 15 days
Median T/C [13]: 16 days
Median T/C [14]: 17 days
Median T/C [15]: 19 days
ID50 [16]: 4.8 nM

CN(Cc1cnc2nc(N)nc(N)c2n1)c1ccc(C(=O)NC(CCC(=O)NN)C(=O)NN)cc1 (stereo not given)
IC50 [1]: 7500 nM
ID50 [2]: 360 nM
MTX equivalent [3]: 14.2 mg/kg
MTX equivalent [4]: 18.8 mg/kg
MTX equivalent [5]: 37.6 mg/kg
MTX equivalent [17]: 7.1 mg/kg
IC50 [7]: 950 nM
ILS at 20 mg/kg [8]: 77%
ILS at 40 mg/kg [9]: 33%
ILS at 7.5 mg/kg [10]: 40%
ILS at 15 mg/kg [11]: 40%
Median T/C [18]: 12 days
Median T/C [19]: 14 days
Median T/C [20]: 14 days
Median T/C [21]: 16 days
IC50 [22]: 960 nM
ID50 [16]: 20 nM

CN(Cc1cnc2nc(N)nc(N)c2n1)c1ccc(C(=O)NC(CCC(=O)Nc2ccccc2)C(=O)Nc2ccccc2)cc1 (stereo not given)
IC50 [1]: 3300 nM
ID50 [23]: 1100 nM
MTX equivalent [24]: 90 mg/kg
MTX equivalent [25]: 30 mg/kg
MTX equivalent [26]: 60 mg/kg
IC50 [7]: 410 nM
ILS at 80 mg/kg [27]: 111%
ILS at 40 mg/kg [28]: 44%
ILS at 120 mg/kg [29]: 155%
Median T/C [30]: 13 days
Median T/C [31]: 19 days
Median T/C [32]: 23 days
ID50 [16]: 74 nM

COc1ccc(CNC(=O)CCC(NC(=O)c2ccc(N(C)Cc3cnc4nc(N)nc(N)c4n3)cc2)C(=O)NCc2ccc(OC)cc2)cc1 (stereo not given)
IC50 [1]: > 10000 nM
ID50 [2]: 400 nM
MTX equivalent [33]: 128 mg/kg
MTX equivalent [26]: 64 mg/kg
IC50 [7]: 8200 nM
ILS at 80 mg/kg [27]: 22%
ILS at 160 mg/kg [34]: 66%
Median T/C [35]: 11 days
Median T/C [36]: 15 days
inhibition at 10 µM [37]: 44%
ID50 [16]: 130 nM

CN(Cc1cnc2nc(N)nc(N)c2n1)c1ccc(C(=O)N[C@@H](CCC(=O)O)C(=O)O)cc1 [METHOTREXATE]
IC50 [1]: 3 nM
IC50 [7]: 10 nM
ILS at 15 mg/kg [38]: 72%
ILS at 30 mg/kg [39]: 83%
Median T/C [40]: 18 days
Median T/C [41]: 15.5 days
Median T/C [42]: 16.5 days
IC50 [43]: 3 nM
